# ChEMBL document CHEMBL1821594, “Synthesis and anticancer evaluation of novel 2-cyclopropylimidazo[2,1-b][1,3,4]-thiadiazole derivatives” (2011)
# Legend:
# Type in all cases: functional
# Malme-3M = experiment: Antitumor activity against human MALME-3M cells after 48 hrs by SRB assay
# Outline: (§1)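 Cells grown in RPMI 1640 with 5% FBS and 2 mM L-glutamine and seeded at 5000–40,000 cells/well according to doubling time. They were preincubated 24 h at 37 °C, 5% CO2, then exposed to DMSO-solubilized compound for 48 h. Adherent cells were fixed with cold TCA (10% final), suspension cells with 16% final. Stained with 0.4% SRB; absorbance at 515 nm. Percent growth calculated against time-zero and control plates.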
# NCI-H460 = experiment: Antitumor activity against human NCI-H460 cells after 48 hrs by SRB assay; conditions: NCI-H460, 48 h; outline: as §1
# OVCAR-5 = experiment: Antitumor activity against human OVCAR5 cells after 48 hrs by SRB assay; conditions: OVCAR-5, 48 h; outline: as §1
# HT-29 = experiment: Antitumor activity against human HT-29 cells after 48 hrs by SRB assay; conditions: HT-29, 48 h; outline: as §1
# SNB-19 = experiment: Antitumor activity against human SNB19 cells after 48 hrs by SRB assay; conditions: SNB-19, 48 h; outline: as §1
# MCF7 = experiment: Antitumor activity against human MCF7 cells after 48 hrs by SRB assay; conditions: MCF7, 48 h; outline: as §1
# HOP-62 = experiment: Antitumor activity against human HOP62 cells after 48 hrs by SRB assay; conditions: HOP-62, 48 h; outline: as §1
# OVCAR-4 = experiment: Antitumor activity against human OVCAR4 cells after 48 hrs by SRB assay; conditions: OVCAR-4, 48 h; outline: as §1
# NCI-H23 = experiment: Antitumor activity against human NCI-H23 cells after 48 hrs by SRB assay; conditions: NCI-H23, 48 h; outline: as §1
# SF-268 = experiment: Antitumor activity against human SF268 cells after 48 hrs by SRB assay; conditions: SF-268, 48 h; outline: as §1
# HCT-116 = experiment: Antitumor activity against human HCT116 cells after 48 hrs by SRB assay; conditions: HCT-116, 48 h; outline: as §1
# OVCAR-8 = experiment: Antitumor activity against human OVCAR8 cells after 48 hrs by SRB assay; conditions: OVCAR-8, 48 h; outline: as §1
# SNB-75 = experiment: Antitumor activity against human SNB75 cells after 48 hrs by SRB assay; conditions: SNB-75, 48 h; outline: as §1
# COLO 205 = experiment: Antitumor activity against human COLO205 cells after 48 hrs by SRB assay; conditions: COLO 205, 48 h; outline: as §1
# MOLT-4 = experiment: Antitumor activity against human MOLT4 cells after 48 hrs by SRB assay; conditions: MOLT-4, 48 h; outline: as §1
# SF-295 = experiment: Antitumor activity against human SF295 cells after 48 hrs by SRB assay; conditions: SF-295, 48 h; outline: as §1
# PC-3 = experiment: Antitumor activity against human PC3 cells after 48 hrs by SRB assay; conditions: PC-3, 48 h; outline: as §1
# ACHN = experiment: Antitumor activity against human ACHN cells after 48 hrs by SRB assay; outline: as §1
# OVCAR-3 = experiment: Antitumor activity against human OVCAR3 cells after 48 hrs by SRB assay; conditions: OVCAR-3, 48 h; outline: as §1
# NCI-H226 = experiment: Antitumor activity against human NCI-H226 cells after 48 hrs by SRB assay; conditions: NCI-H226, 48 h; outline: as §1
# LOX IMVI = experiment: Antitumor activity against human LOXIMVI cells after 48 hrs by SRB assay; outline: as §1
# HCT-15 = experiment: Antitumor activity against human HCT15 cells after 48 hrs by SRB assay; conditions: HCT-15, 48 h; outline: as §1
# IGROV-1 = experiment: Antitumor activity against human IGROV1 cells after 48 hrs by SRB assay; conditions: IGROV-1, 48 h; outline: as §1
# SW-620 = experiment: Antitumor activity against human SW620 cells after 48 hrs by SRB assay; conditions: SW-620, 48 h
# Outline: (§2)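 NCI-60 protocol. Cells were grown in RPMI 1640 with 5% FBS and 2 mM L-glutamine, plated at 5000–40,000 cells/well, and preincubated 24 h at 37 °C, 5% CO2. Time-zero plates were TCA-fixed. Compounds were in DMSO and incubated 48 h. Fixation used cold TCA (final 16% for suspension SR; final 10% for adherent lines 2-7). Plates were stained with 0.4% SRB in 1% acetic acid, solubilized in 10 mM Tris base, and read at 515 nm. Percent growth was calculated from Tz, C and Ti.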
# RXF 393 = experiment: Antitumor activity against human RXF393 cells after 48 hrs by SRB assay; conditions: RXF 393, 48 h; outline: as §1
# NCI/ADR-RES = experiment: Antitumor activity against human NCI/ADR-RES cells after 48 hrs by SRB assay; outline: as §1
# SK-MEL-5 = experiment: Antitumor activity against human SK-MEL-5 cells after 48 hrs by SRB assay; conditions: SK-MEL-5, 48 h; outline: as §1
# T47D = experiment: Antitumor activity against human T47D cells after 48 hrs by SRB assay; outline: as §2
# HOP-92 = experiment: Antitumor activity against human HOP92 cells after 48 hrs by SRB assay; conditions: HOP-92, 48 h; outline: as §1
# [1] = read-out: LC50 (the source's name)
smiles,measurement,setting,value
Clc1ccc(-c2nc3sc(C4CC4)nn3c2Br)cc1,GI50,Malme-3M,8.79 µM
same,TGI,Malme-3M,> 100 µM
same,CC50,Malme-3M; [1],> 100 µM
same,GI50,NCI-H460,5.25 µM
same,TGI,NCI-H460,> 100 µM
same,CC50,NCI-H460; [1],> 100 µM
same,GI50,OVCAR-5,31.9 µM
same,TGI,OVCAR-5,> 100 µM
same,CC50,OVCAR-5; [1],> 100 µM
same,GI50,HT-29,6.12 µM
same,TGI,HT-29,> 100 µM
same,CC50,HT-29; [1],> 100 µM
same,GI50,SNB-19,15.6 µM
same,TGI,SNB-19,> 100 µM
same,CC50,SNB-19; [1],> 100 µM
same,GI50,MCF7,8.18 µM
same,TGI,MCF7,> 100 µM
same,CC50,MCF7; [1],> 100 µM
same,GI50,HOP-62,38.1 µM
same,TGI,HOP-62,> 100 µM
same,CC50,HOP-62; [1],> 100 µM
same,GI50,OVCAR-4,12.7 µM
same,TGI,OVCAR-4,82.1 µM
same,CC50,OVCAR-4; [1],> 100 µM
same,GI50,NCI-H23,5.1 µM
same,TGI,NCI-H23,> 100 µM
same,CC50,NCI-H23; [1],> 100 µM
same,GI50,SF-268,19.3 µM
same,TGI,SF-268,> 100 µM
same,CC50,SF-268; [1],> 100 µM
same,GI50,HCT-116,2.96 µM
same,TGI,HCT-116,> 100 µM
same,CC50,HCT-116; [1],> 100 µM
same,GI50,OVCAR-8,5.76 µM
same,TGI,OVCAR-8,> 100 µM
same,CC50,OVCAR-8; [1],> 100 µM
same,GI50,SNB-75,12.2 µM
same,TGI,SNB-75,51.9 µM
same,CC50,SNB-75; [1],> 100 µM
same,GI50,COLO 205,7.23 µM
same,TGI,COLO 205,> 100 µM
same,CC50,COLO 205; [1],> 100 µM
same,GI50,MOLT-4,2.97 µM
same,TGI,MOLT-4,> 100 µM
same,CC50,MOLT-4; [1],> 100 µM
same,GI50,SF-295,5.04 µM
same,TGI,SF-295,> 100 µM
same,CC50,SF-295; [1],> 100 µM
same,GI50,PC-3,2.22 µM
same,TGI,PC-3,> 100 µM
same,CC50,PC-3; [1],> 100 µM
same,GI50,ACHN,7.07 µM
same,TGI,ACHN,> 100 µM
same,CC50,ACHN; [1],> 100 µM
same,GI50,OVCAR-3,4.63 µM
same,TGI,OVCAR-3,> 100 µM
same,CC50,OVCAR-3; [1],> 100 µM
same,GI50,NCI-H226,4.99 µM
same,TGI,NCI-H226,> 100 µM
same,CC50,NCI-H226; [1],> 100 µM
same,GI50,LOX IMVI,9.2 µM
same,TGI,LOX IMVI,> 100 µM
same,CC50,LOX IMVI; [1],> 100 µM
same,GI50,HCT-15,2.02 µM
same,TGI,HCT-15,> 100 µM
same,CC50,HCT-15; [1],> 100 µM
same,GI50,IGROV-1,17.3 µM
same,TGI,IGROV-1,> 100 µM
same,CC50,IGROV-1; [1],> 100 µM
same,GI50,SW-620,6.88 µM
same,TGI,SW-620,> 100 µM
same,CC50,SW-620; [1],> 100 µM
same,GI50,RXF 393,2.93 µM
same,TGI,RXF 393,14.8 µM
same,CC50,RXF 393; [1],> 100 µM
same,GI50,NCI/ADR-RES,4.18 µM
same,TGI,NCI/ADR-RES,> 100 µM
same,CC50,NCI/ADR-RES; [1],> 100 µM
same,GI50,SK-MEL-5,2.17 µM
same,TGI,SK-MEL-5,> 100 µM
same,CC50,SK-MEL-5; [1],> 100 µM
same,GI50,T47D,4.49 µM
same,TGI,T47D,73.5 µM
same,CC50,T47D; [1],> 100 µM
same,GI50,HOP-92,5.59 µM
same,TGI,HOP-92,37.9 µM
same,CC50,HOP-92; [1],> 100 µM
